Results: ChEMBL document CHEMBL1667802, “1H-imidazo[4,5-c]pyridine-4-carbonitrile as cathepsin S inhibitors: separation of desired cellular activity from undesired tissue accumulation through optimization of basic nitrogen pka” (Bioorg Med Chem Lett, 2011)

Assays:
[1] = molecular target: Procathepsin L (Homo sapiens, UniProt P07711); assay: Inhibition of human cathepsin L
[2] = molecular target: T1, Cathepsin L2 (Homo sapiens, UniProt O60911); assay: Inhibition of human cathepsin V
T1 sequence (O60911 whole entry): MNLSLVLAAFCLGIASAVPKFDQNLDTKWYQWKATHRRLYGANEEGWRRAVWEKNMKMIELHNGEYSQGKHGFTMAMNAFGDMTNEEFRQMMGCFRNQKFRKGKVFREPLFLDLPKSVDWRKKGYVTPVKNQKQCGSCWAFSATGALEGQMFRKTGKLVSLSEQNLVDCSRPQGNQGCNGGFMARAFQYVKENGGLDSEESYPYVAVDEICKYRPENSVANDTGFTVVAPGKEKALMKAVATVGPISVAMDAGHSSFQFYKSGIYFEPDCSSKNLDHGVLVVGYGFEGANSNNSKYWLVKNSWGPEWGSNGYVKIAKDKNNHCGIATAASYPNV

[3] = system: Liver microsomes; assay: Stability in Sprague-Dawley rat liver microsome; format: ADME
[4] = molecular target: Cathepsin B (Homo sapiens, UniProt P07858); assay: Inhibition of human cathepsin B
[5] = system: Liver microsomes; assay: Stability in human liver microsome; format: ADME
[6] = Stability in C57 mouse liver microsome; format: ADME; details: microsomes
[7] = Drug level in C57BI/6 mouse plasma at 30 mg/kg, po after 4 hrs; format: ADME, organism-based; parameters: dose 30 mg/kg, route oral
[8] = Drug level in C57BI/6 mouse spleen at 30 mg/kg, po after 4 hrs; format: ADME, organism-based; parameters: dose 30 mg/kg, route oral; details: read-out: Drug uptake
[9] = Ratio of drug level in spleen to plasma in C57BI/6 mouse at 30 mg/kg, po after 4 hrs; format: ADME, organism-based; parameters: dose 30 mg/kg, route oral
Outline: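 Male or female unspecified 18–25 g C57Bl/6 mice received the HCl salt at 30 mg/kg by oral gavage in 0.5% gelatin, 5% mannitol in water. Blood and spleen were collected after dosing and total compound levels measured. The spleen/plasma ratio was taken from total spleen and total plasma concentrations (nM).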

[10] = system: Spleen; assay: Drug level in C57BI/6 mouse spleen at 30 mg/kg, po; format: ADME, organism-based; parameters: dose 30 mg/kg, route oral; details: in vivo, read-out: Drug uptake
[11] = system: Plasma; assay: Drug level in C57BI/6 mouse plasma at 30 mg/kg, po; format: ADME, organism-based; parameters: dose 30 mg/kg, route oral; details: in vivo
[12] = Ratio of drug level in spleen to plasma in C57BI/6 mouse at 30 mg/kg, po; format: ADME, organism-based; parameters: dose 30 mg/kg, route oral
Outline: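 HCl salt given by oral gavage at 30 mg/kg in 0.5% gelatin, 5% mannitol in water to C57Bl/6 mice of 18–25 g. Blood and spleen collected 2 h after dosing and total compound level measured in each. Ratio taken as total spleen over total plasma concentration.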

[13] = molecular target: T2, Cathepsin S (Homo sapiens, UniProt P25774); assay: Inhibition of human cathepsin S
T2 sequence (P25774 whole entry): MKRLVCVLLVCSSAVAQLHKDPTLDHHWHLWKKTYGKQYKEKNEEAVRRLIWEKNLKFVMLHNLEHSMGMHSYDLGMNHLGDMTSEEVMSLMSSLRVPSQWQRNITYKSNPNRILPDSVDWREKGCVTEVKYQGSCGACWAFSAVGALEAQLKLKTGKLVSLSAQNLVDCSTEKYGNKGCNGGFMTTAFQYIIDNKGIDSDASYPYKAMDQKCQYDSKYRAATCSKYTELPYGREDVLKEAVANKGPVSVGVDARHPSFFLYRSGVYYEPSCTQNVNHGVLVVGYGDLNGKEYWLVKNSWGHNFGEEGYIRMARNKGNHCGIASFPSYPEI

[14] = molecular target: T2, Cathepsin S; assay: Inhibition of cathepsin S in human JY cells assessed as accumulation of lip10 by Western blot analysis; format: cell-based
[15] = Oral bioavailability in C57 mouse at 2 mg/kg, iv or 10 mg/kg, po; format: ADME, organism-based; details: in vivo
Outline: (§1)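 Pharmacokinetics in male C57 mice, Sprague Dawley rats and Cynomolgus monkeys. Dosing was 2 mg/kg iv and 10 mg/kg po, with oral vehicle gelatin/mannitol. Parameters reported are clearance, Vss, Cmax and oral bioavailability (F %).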

[16] = Volume of distribution at steady state in Sprague-Dawley rat at 2 mg/kg, iv or 10 mg/kg, po; format: ADME, organism-based; details: in vivo, read-out: Vdss; outline: as §1
[17] = Clearance in C57 mouse at 2 mg/kg, iv or 10 mg/kg, po; format: ADME, organism-based; details: in vivo; outline: as §1
[18] = Clearance in Sprague-Dawley rat at 2 mg/kg, iv or 10 mg/kg, po; format: ADME, organism-based; details: in vivo; outline: as §1
[19] = Cmax in Sprague-Dawley rat at 2 mg/kg, iv or 10 mg/kg, po; format: ADME, organism-based; details: in vivo; outline: as §1
[20] = Oral bioavailability in Sprague-Dawley rat at 2 mg/kg, iv or 10 mg/kg, po; format: ADME, organism-based; details: in vivo; outline: as §1
[21] = Volume of distribution at steady state in C57 mouse at 2 mg/kg, iv or 10 mg/kg, po; format: ADME, organism-based; details: in vivo, read-out: Vdss; outline: as §1
[22] = Cmax in C57 mouse at 2 mg/kg, iv or 10 mg/kg, po; format: ADME, organism-based; details: in vivo; outline: as §1
[23] = molecular target: T3, Cathepsin K (Homo sapiens, UniProt P43235); assay: Inhibition of human cathepsin K
T3 sequence (P43235 whole entry): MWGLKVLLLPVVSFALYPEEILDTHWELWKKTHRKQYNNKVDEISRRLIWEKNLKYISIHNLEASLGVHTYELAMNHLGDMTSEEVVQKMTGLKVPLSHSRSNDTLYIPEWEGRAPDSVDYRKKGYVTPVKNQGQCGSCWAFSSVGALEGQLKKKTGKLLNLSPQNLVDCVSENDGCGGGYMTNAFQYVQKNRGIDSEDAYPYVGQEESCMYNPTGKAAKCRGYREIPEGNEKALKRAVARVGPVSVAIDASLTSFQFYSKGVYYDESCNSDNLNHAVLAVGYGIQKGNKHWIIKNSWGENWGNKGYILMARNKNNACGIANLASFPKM

[24] = Dissociation constant, pKa of the compound; format: physicochemical
[25] = Clearance in cynomolgus monkey at 2 mg/kg, iv or 10 mg/kg, po; format: ADME, organism-based, Macaca fascicularis; details: in vivo; outline: as §1
[26] = Oral bioavailability in cynomolgus monkey at 2 mg/kg, iv or 10 mg/kg, po; format: ADME, organism-based, Macaca fascicularis; details: in vivo; outline: as §1
[27] = Cmax in cynomolgus monkey at 2 mg/kg, iv or 10 mg/kg, po; format: ADME, organism-based, Macaca fascicularis; details: in vivo; outline: as §1
[28] = molecular target: Cathepsin S (Mus musculus, UniProt O70370); assay: Inhibition of mouse cathepsin S
Chain of Cathepsin S (Mus musculus, UniProt O70370) (O70370 whole entry): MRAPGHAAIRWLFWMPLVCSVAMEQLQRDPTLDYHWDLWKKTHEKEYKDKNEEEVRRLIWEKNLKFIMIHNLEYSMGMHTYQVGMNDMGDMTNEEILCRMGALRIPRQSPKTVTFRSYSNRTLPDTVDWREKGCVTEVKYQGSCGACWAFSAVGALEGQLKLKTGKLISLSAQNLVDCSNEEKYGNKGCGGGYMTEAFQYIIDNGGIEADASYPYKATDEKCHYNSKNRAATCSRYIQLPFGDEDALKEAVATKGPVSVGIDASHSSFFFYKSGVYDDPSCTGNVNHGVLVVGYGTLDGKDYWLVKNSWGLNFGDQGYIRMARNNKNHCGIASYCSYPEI

[29] = Volume of distribution at steady state in cynomolgus monkey at 2 mg/kg, iv or 10 mg/kg, po; format: ADME, organism-based, Macaca fascicularis; details: in vivo, read-out: Vdss; outline: as §1

Chain of Procathepsin L (P07711 whole entry): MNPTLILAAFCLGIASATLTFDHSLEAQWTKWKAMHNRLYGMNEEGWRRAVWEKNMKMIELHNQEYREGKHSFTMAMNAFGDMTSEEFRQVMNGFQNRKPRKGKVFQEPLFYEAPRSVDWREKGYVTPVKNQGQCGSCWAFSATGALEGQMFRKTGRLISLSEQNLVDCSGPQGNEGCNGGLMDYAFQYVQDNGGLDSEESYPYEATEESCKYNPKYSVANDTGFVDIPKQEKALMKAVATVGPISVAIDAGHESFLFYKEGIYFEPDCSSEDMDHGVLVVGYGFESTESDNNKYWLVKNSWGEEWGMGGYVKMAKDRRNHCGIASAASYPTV

Row | IC50 [1] [nM] | IC50 [2] [nM] | IC50 [4] [nM] | concentration [10] [µM] | concentration [11] [µM] | Kp [12] | IC50 [13] [nM] | IC50 [14] [nM] | IC50 [23] [nM] | pKa [24] | further results | SMILES
1 | > 10000 | > 10000 | > 10000 |  |  |  |  |  |  |  | Stability [3]: Stable; Stability [5]: Stable; Stability [6]: Stable | Cn1cnc2c(C#N)nc(-c3ccc(OCCC4CCNCC4)c(C(F)(F)F)c3)cc21
2 | > 10000 | > 10000 | > 10000 |  |  |  |  |  |  |  | concentration at 4 h [7]: 0.094 µM; concentration at 4 h [8]: 2.43 µM; Kp at 4 h [9]: 26 | CN(C)CCCOc1ccc(-c2cc3c(ncn3C)c(C#N)n2)cc1C(F)(F)F
3 | > 10000 | > 10000 | > 10000 | 4.57 | 0.09 | 51 |  |  |  |  |  | CCN1CCN(CCCOc2ccc(-c3cc4c(ncn4C)c(C#N)n3)cc2C(F)(F)F)CC1
4 | > 10000 | > 10000 | > 10000 |  |  |  | 7.9 | 10 |  |  |  | CN1CCC(CCOc2ccc(-c3cc4c(ncn4C)c(C#N)n3)cc2C(F)(F)F)CC1
5 | > 10000 | > 10000 | > 10000 | 11.7 | 1.03 | 11.4 |  | 22 | 407 | 7.5 | bioavailability [15]: 62%; Vd [16]: 9.8 L/kg; clearance [17]: 79.4 mL/min/kg; clearance [18]: 93.5 mL/min/kg; Cmax [19]: 13.4 ng/mL; bioavailability [20]: 8.93%; Vd [21]: 6.17 L/kg; Cmax [22]: 296 ng/mL | CN(C)C(=O)CN1CCC(CCOc2ccc(-c3cc4c(ncn4C)c(C#N)n3)cc2C(F)(F)F)CC1
6 | > 10000 | > 10000 | > 10000 | 19.6 | 3.4 | 5.8 | 3.3 | 12 | 288 | 7.9 |  | Cc1noc(C)c1CN1CCC(CCOc2ccc(-c3cc4c(ncn4C)c(C#N)n3)cc2C(F)(F)F)CC1
7 | > 10000 | > 10000 | > 10000 | 12.5 | 6.61 | 1.9 | 7.9 | 39 | 708 | 6.3 | bioavailability [15]: 112%; Vd [16]: 2.43 L/kg; clearance [17]: 13.9 mL/min/kg; clearance [25]: 10 mL/min/kg; clearance [18]: 73.8 mL/min/kg; bioavailability [26]: 9%; Cmax [19]: 9.64 ng/mL; Cmax [27]: 234 ng/mL; IC50 [28]: 1.6 nM; bioavailability [20]: 3.6%; Vd [21]: 1.48 L/kg; Cmax [22]: 3160 ng/mL; Vd [29]: 0.6 L/kg | Cn1cnc2c(C#N)nc(-c3ccc(OCCC4CCN(Cc5ncco5)CC4)c(C(F)(F)F)c3)cc21
8 | > 10000 | > 10000 | > 10000 | 18.2 | 6.37 | 2.9 | 14.1 | 123 | 813 | 5.6 |  | Cc1nnc(CN2CCC(CCOc3ccc(-c4cc5c(ncn5C)c(C#N)n4)cc3C(F)(F)F)CC2)o1
9 | > 10000 | > 10000 | > 10000 | 4.09 | 5.66 | 0.7 | 18.6 | 294 | 1150 | 5.3 |  | Cc1noc(CN2CCC(CCOc3ccc(-c4cc5c(ncn5C)c(C#N)n4)cc3C(F)(F)F)CC2)n1
10 | > 10000 | > 10000 | > 10000 |  |  |  | 13 | 235 | 1910 |  |  | CC(=O)N1CCC(CCOc2ccc(-c3cc4c(ncn4C)c(C#N)n3)cc2C(F)(F)F)CC1
11 | > 10000 | > 10000 | > 10000 |  |  |  | 27 | 353 | 2340 |  |  | Cn1cnc2c(C#N)nc(-c3ccc(OCCC4CCN(S(C)(=O)=O)CC4)c(C(F)(F)F)c3)cc21
